From ChEMBL document CHEMBL1949638, “4'-bromo-5,6,7-trimethoxyflavone represses lipopolysaccharide-induced iNOS and COX-2 expressions by suppressing the NF-κB signaling pathway in RAW 264.7 macrophages” (Bioorg Med Chem Lett, 2012)
Values belong to the compound of their own block, whether it stands above or below them. Active and inactive are the calls of the source. No cut-off for these calls is given here.

Columns and labels:
RAW264.7 [1] = assay: Antiinflammatory activity against mouse RAW264.7 cells assessed as inhibition of LPS-induced NO production at 25 uM preincubated for 1 hr before LPS challenge measured after 24 hrs by Griess method; assay type: functional
In short: (§1)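 Pretreatment with test agent for 1 h, then LPS 1 μg/ml for 24 h; nitrite in culture medium measured by Griess assay. IC50 derived; means ± SDs of three independent experiments. L-NIL 10 μM served as reference NO inhibitor.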

RAW264.7 [2] = assay: Cytotoxicity against mouse LPS-stimulated RAW264.7 cells assessed as effect on cell viability up to 50 uM after 24 hrs; assay type: cell-based; conditions: raw264.7, 24 h
In short: (§2)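 RAW 264.7 viability checked after 24 h exposure to compounds up to 50 µM, with and without LPS.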

RAW264.7 [3] = assay: Cytotoxicity against mouse RAW264.7 cells assessed as effect on cell viability up to 50 uM after 24 hrs; assay type: cell-based; conditions: raw264.7, 24 h; in short: as §2
RAW264.7 [4] = assay: Cytotoxicity against mouse RAW264.7 cells; assay type: cell-based
RAW264.7 [5] = assay: Antiinflammatory activity against mouse RAW264.7 cells assessed as inhibition of LPS-induced PGE2 production at 25 uM by EIA; assay type: functional
RAW264.7 [6] = assay: Antiinflammatory activity against mouse RAW264.7 cells assessed as inhibition of LPS-induced NO production at <16.73 uM preincubated for 1 hr before LPS challenge measured after 24 hrs by Griess method; assay type: functional, cell-based
RAW264.7 [7] = assay: Inhibition of NF-kappaB in mouse RAW264.7 cells assessed as inhibition of LPS-induced iNOS expression preincubated 1 hr before LPS challenge measured after 24 hrs by Western blot analysis; assay type: cell-based
In short: (§3)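 1 h pretreatment at 6.25, 12.5 or 25 μM, then LPS 1 μg/ml for 24 h. Controls had neither LPS nor compound. 30 μg total protein run on SDS–PAGE, blotted to nitrocellulose, probed with iNOS- and COX-2-specific antibodies. Blots representative of three experiments.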

RAW264.7 [8] = assay: Inhibition of NF-kappaB in mouse RAW264.7 cells assessed as reduction of LPS-induced IL6 mRNA expression at 6.25 to 25 uM after 4 hrs by quantitative RT-PCR analysis; assay type: cell-based
In short: (§4)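 RNA prepared after 4 h of LPS 1 μg/ml stimulation with or without 6.25–25 μM compound. TNF-α, IL-6 and IL-1β transcripts quantified by qRT-PCR and normalised to β-actin. Three independent experiments.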

RAW264.7 [9] = assay: Inhibition of NF-kappaB in mouse RAW264.7 cells assessed as reduction of LPS-induced IL6 release at 6.25 to 25 uM pretreated for 1 hr before LPS challenge and measured after 24 hrs post LPS challenge by EIA; assay type: cell-based
In short: (§5)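 Compound at 6.25, 12.5 or 25 μM given 1 h ahead of LPS 1 μg/ml, then 24 h incubation. TNF-α, IL-6 and IL-1β in culture medium quantified by EIA kits. Means ± SDs of three independent experiments.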

[10] = tested on: Peritoneal macrophage cell; assay: Antiinflammatory activity against thioglycolate-stimulated C57BL/6 mouse peritoneal macrophages assessed as inhibition of LPS-induced NO production preincubated for 1 hr before LPS challenge measured after 24 hrs by Griess method; assay type: functional, cell-based
In short: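 Peritoneal macrophages harvested from thioglycolate-injected C57BL/6 mice. Test agent 6.25, 12.5 or 25 μM added 1 h before LPS 1 μg/ml, with 24 h incubation. NO in the medium measured by Griess assay. Three independent experiments, means ± SDs.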

RAW264.7 [11] = assay: Inhibition of NF-kappaB in mouse RAW264.7 cells assessed as reduction of LPS-induced IL1beta mRNA expression at 6.25 to 25 uM after 4 hrs by quantitative RT-PCR analysis; assay type: cell-based; in short: as §4
RAW264.7 [12] = assay: Inhibition of NF-kappaB activation in LPS-stimulated mouse RAW264.7 cells assessed as blockage of IkappaBalpha degradation pretreated at 6.25 to 25 uM for 1 hr before LPS challenge measured after 15 to 60 mins post challenge by Western blotting; assay type: cell-based
In short: (§6)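 Pretreatment 1 h at 6.25, 12.5 or 25 μM, then LPS 1 μg/ml for 15 min or 1 h. Cytosolic extracts immunoblotted for phospho-IκBα and IκBα, with β-actin as loading control. Blots representative of three experiments.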

RAW264.7 [13] = assay: Inhibition of NF-kappaB in mouse RAW264.7 cells assessed as reduction of LPS-induced TNFalpha release at 6.25 to 25 uM pretreated for 1 hr before LPS challenge and measured after 24 hrs post LPS challenge by EIA; assay type: cell-based; in short: as §5
RAW264.7 [14] = assay: Inhibition of NF-kappaB in mouse RAW264.7 cells assessed as inhibition of LPS-induced expression of COX2 preincubated 1 hr before LPS challenge measured after 24 hrs by Western blot analysis; assay type: cell-based; in short: as §3
RAW264.7 [15] = assay: Antiinflammatory activity against mouse RAW264.7 cells assessed as inhibition of LPS-induced PGE2 production by EIA; assay type: functional, cell-based
RAW264.7 [16] = assay: Inhibition of NF-kappaB in mouse RAW264.7 cells co-transfected with piNOS-luc reporter with pRL-TK-luc assessed as inhibition of LPS-induced iNOS expression pretreated for 1 hr before LPS challenge by luciferase assay; assay type: cell-based
In short: (§7)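 Cells transiently co-transfected with the piNOS-luc or pCOX-2-luc reporter plus pRL-TK-luc, then pretreated 1 h with 6.25, 12.5 or 25 μM before LPS. Luciferase activity read on a luminometer. Means ± SDs of three independent experiments.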

[17] = tested on: Peritoneal macrophage cell; assay: Antiinflammatory activity against thioglycolate-stimulated C57BL/6 mouse peritoneal macrophages assessed as inhibition of LPS-induced PGE2 production by EIA; assay type: functional, cell-based
RAW264.7 [18] = assay: Inhibition of NF-kappaB in mouse RAW264.7 cells assessed as reduction of LPS-induced TNFalpha mRNA expression at 6.25 to 25 uM after 4 hrs by quantitative RT-PCR analysis; assay type: cell-based; in short: as §4
RAW264.7 [19] = assay: Antiinflammatory activity against mouse RAW264.7 cells assessed as inhibition of LPS-induced NO production preincubated for 1 hr before LPS challenge measured after 24 hrs by Griess method; assay type: functional, cell-based; in short: as §1
RAW264.7 [20] = assay: Inhibition of NF-kappaB in mouse RAW264.7 cells co-transfected with pCOX-2-luc reporter with pRL-TK-luc assessed as inhibition of LPS-induced COX2 expression pretreated for 1 hr before LPS challenge by luciferase assay; assay type: cell-based; in short: as §7
RAW264.7 [21] = assay: Inhibition of NF-kappaB in mouse RAW264.7 cells assessed as reduction of LPS-induced IL1beta release at 6.25 to 25 uM pretreated for 1 hr before LPS challenge and measured after 24 hrs post LPS challenge by EIA; assay type: cell-based; in short: as §5
[22] = target: Transcription factor p65 (Mus musculus) (UniProt Q04207); assay: Inhibition of NF-kappaB p65 subunit nuclear translocation in LPS-induced mouse RAW264.7 cells pretreated for 1 hr before LPS challenge measured after 15 min or 1 hr post challenge by Western blot analysis
Transcription factor p65 (Mus musculus), sequence (Q04207 whole entry): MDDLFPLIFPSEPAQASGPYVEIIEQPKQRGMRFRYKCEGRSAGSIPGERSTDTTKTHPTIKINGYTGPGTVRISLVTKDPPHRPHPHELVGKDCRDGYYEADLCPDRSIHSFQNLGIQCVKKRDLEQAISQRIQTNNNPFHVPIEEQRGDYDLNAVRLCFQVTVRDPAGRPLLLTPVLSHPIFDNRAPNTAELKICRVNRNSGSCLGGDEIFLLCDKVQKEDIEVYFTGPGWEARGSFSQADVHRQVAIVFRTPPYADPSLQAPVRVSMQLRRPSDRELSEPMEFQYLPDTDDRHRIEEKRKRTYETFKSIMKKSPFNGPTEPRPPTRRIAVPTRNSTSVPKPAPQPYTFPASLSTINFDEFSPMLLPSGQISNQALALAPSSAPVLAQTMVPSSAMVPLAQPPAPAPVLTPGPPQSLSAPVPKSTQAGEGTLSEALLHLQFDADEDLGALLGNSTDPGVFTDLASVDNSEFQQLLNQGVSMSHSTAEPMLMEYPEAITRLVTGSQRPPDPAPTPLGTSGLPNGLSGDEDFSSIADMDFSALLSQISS

RAW264.7 [23] = assay: Inhibition of NF-kappaB in mouse RAW264.7 cells assessed as suppression of LPS-induced iNOS mRNA level at 6.25 to 25 uM after 4 hrs by quantitative RT-PCR analysis; assay type: cell-based
In short: (§8)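 Total RNA taken from cells exposed to LPS 1 μg/ml with or without 6.25, 12.5 or 25 μM compound for 4 h. Steady-state iNOS and COX-2 mRNA measured by qRT-PCR and expressed as a ratio to β-actin. Means ± SDs, n=3 independent experiments. ANOVA with Dunnett's test.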

RAW264.7 [24] = assay: Inhibition of NF-kappaB in mouse RAW264.7 cells assessed as suppression of LPS-induced COX2 mRNA level at 6.25 to 25 uM after 4 hrs by quantitative RT-PCR analysis; assay type: cell-based; in short: as §8
RAW264.7 [25] = assay: Inhibition of NF-kappaB activation in LPS-stimulated mouse RAW264.7 cells assessed as blockage of IkappaBalpha phosphorylation pretreated at 6.25 to 25 uM for 1 hr before LPS challenge measured after 15 to 60 mins post challenge by Western blotting; assay type: cell-based; in short: as §6
RAW264.7 [26] = assay: Inhibition of NF-kappaB activation in mouse LPS-stimulated RAW264.7 cells co-transfected with pNF-KappaB-luc reporter and pRL-TK-luc pretreated for 1 hr before LPS challenge measured after 1 hr post challenge by luciferase assay; assay type: cell-based
In short: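 Cells co-transfected with pNF-κB-luc and pRL-TK-luc, pretreated 1 h with 6.25, 12.5 or 25 μM, then given LPS 1 μg/ml for another 1 h. Luciferase activity measured by luminometer. Three independent experiments.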

Structure (SMILES): COc1cc2oc(-c3ccc(N)cc3)cc(=O)c2c(OC)c1OC
inhibition at 25 µM (RAW264.7 [1]): 23.1%
Activity (RAW264.7 [2]): Non-toxic
Activity (RAW264.7 [3]): Non-toxic
IC50 (RAW264.7 [4]): > 100 µM
inhibition at 25 µM (RAW264.7 [5]): 69.5%

Structure (SMILES): O=c1cc(-c2ccc([N+](=O)[O-])cc2)oc2cc(O)c(O)c(O)c12
inhibition at 25 µM (RAW264.7 [1]): 7.65%
Activity (RAW264.7 [2]): Non-toxic
Activity (RAW264.7 [3]): Non-toxic
IC50 (RAW264.7 [4]): > 100 µM
inhibition at 25 µM (RAW264.7 [5]): 29.9%

Structure (SMILES): Nc1ccc(-c2cc(=O)c3c(O)c(O)c(O)cc3o2)cc1
inhibition at 25 µM (RAW264.7 [1]): 6.98%
Activity (RAW264.7 [2]): Non-toxic
Activity (RAW264.7 [3]): Non-toxic
IC50 (RAW264.7 [4]): 94.1 µM
inhibition at 25 µM (RAW264.7 [5]): 83.1%

Structure (SMILES): COc1cc2oc(-c3ccccc3)cc(=O)c2c(OC)c1OC [BAICALEIN TRIMETHYL ETHER]
inhibition at 25 µM (RAW264.7 [1]): 12.1%
Activity (RAW264.7 [2]): Non-toxic
Activity (RAW264.7 [3]): Non-toxic
IC50 (RAW264.7 [4]): > 100 µM
inhibition at 25 µM (RAW264.7 [5]): 42.2%

Structure (SMILES): COc1c(O)cc2oc(-c3ccccc3)cc(=O)c2c1O [OROXYLIN A]
inhibition at 25 µM (RAW264.7 [1]): 12.4%
Activity (RAW264.7 [6]): inactive
IC50 (RAW264.7 [4]): 16.7 µM

Structure (SMILES): O=c1cc(-c2ccccc2)oc2cc(O)c(O)c(O)c12 [BAICALEIN]
inhibition at 25 µM (RAW264.7 [1]): 11.1%
IC50 (RAW264.7 [4]): > 100 µM
inhibition at 25 µM (RAW264.7 [5]): 60.9%

IC50 (RAW264.7 [15]): 11 µM
IC50 (RAW264.7 [19]): 14.2 µM
inhibition [22]: Dose-dependent effect
Structure (SMILES): COc1cc2oc(-c3ccc(Br)cc3)cc(=O)c2c(OC)c1OC
inhibition (RAW264.7 [7]): Dose-dependent effect
inhibition (RAW264.7 [8]): Active
inhibition (RAW264.7 [9]): Active
inhibition [10]: Dose-dependent effect
inhibition (RAW264.7 [11]): Active
inhibition at 25 µM (RAW264.7 [1]): 89.6%
inhibition (RAW264.7 [12]): Active
Activity (RAW264.7 [2]): Non-toxic
inhibition (RAW264.7 [13]): Active
inhibition (RAW264.7 [14]): Dose-dependent effect
inhibition (RAW264.7 [15]): Dose-dependent effect
inhibition (RAW264.7 [16]): Dose-dependent effect
inhibition [17]: Dose-dependent effect
inhibition (RAW264.7 [18]): Active
inhibition (RAW264.7 [19]): Dose-dependent effect
inhibition (RAW264.7 [20]): Dose-dependent effect
Activity (RAW264.7 [3]): Non-toxic
inhibition (RAW264.7 [21]): Active
inhibition (RAW264.7 [23]): Active
IC50 (RAW264.7 [4]): 69.9 µM
inhibition (RAW264.7 [24]): Active
inhibition (RAW264.7 [25]): Active
inhibition at 25 µM (RAW264.7 [5]): 89.6%
inhibition (RAW264.7 [26]): Dose-dependent effect

Structure (SMILES): COc1cc2oc(-c3ccc([N+](=O)[O-])cc3)cc(=O)c2c(OC)c1OC
inhibition at 25 µM (RAW264.7 [1]): 17.4%
Activity (RAW264.7 [2]): Non-toxic
Activity (RAW264.7 [3]): Non-toxic
IC50 (RAW264.7 [4]): > 100 µM
inhibition at 25 µM (RAW264.7 [5]): 84.4%

Structure (SMILES): O=c1cc(-c2ccc(Br)cc2)oc2cc(O)c(O)c(O)c12
inhibition at 25 µM (RAW264.7 [1]): 27%
Activity (RAW264.7 [2]): Non-toxic
Activity (RAW264.7 [3]): Non-toxic
IC50 (RAW264.7 [4]): 57.1 µM
inhibition at 25 µM (RAW264.7 [5]): 29.9%
